experiment: Toxicity liver stage against HepG2, at 10uM; format: cell-based; design: test concentration 10 uM, cell line HepG2-A16-CD81EGFP; details: human, HepG2-A16-CD81EGFP cells; read-out: INHIBITION
Summary of the method: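 Uninfected HepG2-A16-CD81EGFP cells, 3 × 10^3 per well, 1536-well, plated on prespotted compound at 10 μM final, parasite-free screening media added to match infected plates; puromycin 10 μM positive, DMSO 0.5% negative; run in parallel with 48 h PbLuc assay at 37 °C, 5% CO2; viability by CellTiter-Glo luminescence, normalized to controls.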

Row | Structure (SMILES) | cytotoxicity at 10 µM [%]
1 | COc1ccc(-c2nnc([C@H]3CCN(CC4CC4)C3)o2)cc1 | -4.6
2 | CC1=C[C@@H](CC#N)[C@H](C(C)C)C[C@H]1CC(=O)N1CCN(C)CC1 | -4.42
3 | CN1C[C@H](O)C[C@H]1c1nc(-c2ccc3c(c2)OCO3)no1 | 6.88
4 | O=c1c2cnc(N3CCOCC3)nc2ccn1-c1ccccc1 | -3.12
5 | CCOc1ccc(C(=O)Nc2ccn(CC)n2)cc1 | 3.16
6 | Cn1cc(NC(=O)c2cc3c(s2)CCCC3)cn1 | -2.17
7 | CNC(=O)c1cnn2c(C3CCCN3)ccnc12 (configuration not stated) | 8.88
8 | Cc1cnc(C(=O)NCC2Cc3ccccc3O2)cn1 (configuration not stated) | -0.71
9 | N#Cc1cccnc1NCCc1cc(F)cc2c1OCOC2 | 19.5
10 | CC(C)c1nnc(CN2CC(n3cccn3)C2)o1 | -149
11 | CS(=O)(=O)c1ccc(NC(=O)NCCC2=CCCCC2)cc1 | -0.529
12 | CN(CC(=O)NC(C)(C)C)C(=O)c1cccn1CCc1ccccc1 | 6.1
13 | COc1ccccc1OCCNC(=O)NCC(C)C | 7.54
14 | Cc1c(C(=O)NC2=NCCS2)cnn1-c1ccc(Br)cc1 | -0.647
15 | Cc1c(Cl)cccc1NC(=O)CCNc1ccc(C#N)cn1 | -0.106
16 | COC(=O)N1CCC(Nc2cccc(F)c2C(C)=O)C1 (configuration not stated) | 11.2
17 | COC(=O)C1CN(CC(=O)Nc2cccc(OC)c2)c2ccccc21 (configuration not stated) | 11.1
18 | O=C(Nc1cnc(C2CC2)nc1)N1CCCC1 | -14.9
19 | Cc1nn(C)c(N2CCOCC2)c1CNCC1CCCN1C (configuration not stated) | -1.96
20 | CS(=O)(=O)NCCC(=O)NC1(c2ccc(F)cc2)CCCC1 | -1.1
21 | Cc1nc(C)c(C)c(N2CCC3(CCOC3)C2)n1 (configuration not stated) | -1.31
22 | CCN(CC(=O)NC(C)C)C(=O)C(C)(C)c1ccc2c(c1)OCCO2 | -2.79
23 | Cn1cccc(NC(=O)COc2ccc(Cl)cc2)c1=O | 4.69
24 | COc1ccccc1-c1cc(NC(=O)CCS(=O)(=O)C2CCCC2)[nH]n1 | -123
25 | CCc1cnc(CN2CCOC(c3nc(C)n[nH]3)C2)o1 (configuration not stated) | -4.83
26 | COc1ccccc1OCCC(=O)NCc1ncc(C)c(OC)c1C | -3.63

Row | Structure (SMILES) | cytotoxicity at 10 µM [%]
27 | CC(C(=O)NC(C)(C)C)N1CCC(C(=O)Nc2cnccn2)CC1 (configuration not stated) | -1.36
28 | Cc1cccnc1NC(=O)C1CCN(C(C)C(=O)NC(C)(C)C)CC1 (configuration not stated) | 3.15
29 | COc1ccc(C(=O)N2CCN(C(=O)Cn3nccc3C)CC2)cc1 | 6.88
30 | CCN(CCCN1CCOCC1)C(=O)c1cnn(CC)c1 | 46.6
31 | COc1ccccc1OCc1cc(C(=O)N2CCS(=O)(=O)CC2)n[nH]1 | -2.93
32 | CCc1ccc2nc(C)cc(C(=O)NC3CCNC3=O)c2c1 (configuration not stated) | -4.65
33 | Cc1cc(C(=O)NC(C)C(=O)Nc2cc(F)ccc2C)nc(C)n1 (configuration not stated) | -3.71
34 | COc1ccc(F)cc1C(=O)N1CC(c2ccncc2)C1 | -4.93
35 | CCc1ccc(-c2cn3c(C(=O)NCC(C)C(=O)NC)csc3n2)cc1 (configuration not stated) | 9.21
36 | Cc1nnc(NC(=O)N2CCCN(C3CCCC3)CC2)s1 | -3.16
37 | Cc1nn(C)cc1-c1ccnc(N(C)Cc2noc(C(C)C)n2)n1 | 1.41
38 | CCSC(C)c1nc(-c2ccc(C)nn2)no1 (configuration not stated) | -6.24
39 | Cc1cccc(C2CCCN(C(=O)CN3CCC(C(N)=O)CC3)C2)c1 (configuration not stated) | -5.17
40 | CC(C)(O)CCc1cccc(C(=O)N2CCC3(CCOCC3)CC2)c1 | 1.14
41 | COc1ccccc1OCc1cc(C(=O)N2[C@H](C)CC[C@@H]2C)n[nH]1 | -2.01
42 | COc1ccccc1OCc1cc(C(=O)N2CCC(C(C)O)CC2)n[nH]1 (configuration not stated) | 0.127
43 | Cc1ncsc1CCNC(=O)Cn1nc(C)n(Cc2ccccc2)c1=O | 7.48
44 | CC(C)c1cc(NC(=O)c2cccnc2)[nH]n1 | -4.24
45 | Cc1cccc(-c2noc(CN3CCOC(Cn4cccn4)C3)n2)c1 (configuration not stated) | -3.07
46 | O=C(NCc1ccccn1)C1=NN(c2ccccc2)C(=O)CN1 | -0.855
47 | Cc1cc(C)n(CC2CCCN2C(=O)c2nccc3ccccc23)n1 (configuration not stated) | -7.49
48 | CCN(C)c1ncnc2c1CCN(C(=O)c1ccoc1C)CC2 | -0.675
49 | Cc1ccc(SCCN(C)C(=O)c2cn(C3CCC(N)CC3)nn2)cc1 (configuration not stated) | -8.59
50 | CC(C)NC(=O)CN(C)CC(=O)Nc1ccnn1C(C)C1CC1 (configuration not stated) | -6
51 | CNc1ccnc(N2C[C@H]3CC[C@@H](C2)N(CCOC)C3=O)n1 | 7.64
52 | Cc1ccc2nc(CNCCCOc3ccccc3)cc(O)c2c1 [UCSF924] | 5.5

— ChEMBL document CHEMBL4513216, “Probing the Open Global Health Chemical Diversity Library for Multistage-Active Starting Points for Next-Generation Antimalarials” (ACS Infect Dis, 2020)
